The source of these data is ChEMBL document CHEMBL1125832, “Synthesis and dopaminergic activity of 3-substituted 1-(aminomethyl)-3,4-dihydro-5,6-dihydroxy-1H-2-benzopyrans: characterization of an auxiliary binding region in the D1 receptor” (J Med Chem, 1991).

The target in assay [1] is T1, 5-hydroxytryptamine receptor 1A (Rattus norvegicus, UniProt P19327).
T1 sequence (P19327 whole entry): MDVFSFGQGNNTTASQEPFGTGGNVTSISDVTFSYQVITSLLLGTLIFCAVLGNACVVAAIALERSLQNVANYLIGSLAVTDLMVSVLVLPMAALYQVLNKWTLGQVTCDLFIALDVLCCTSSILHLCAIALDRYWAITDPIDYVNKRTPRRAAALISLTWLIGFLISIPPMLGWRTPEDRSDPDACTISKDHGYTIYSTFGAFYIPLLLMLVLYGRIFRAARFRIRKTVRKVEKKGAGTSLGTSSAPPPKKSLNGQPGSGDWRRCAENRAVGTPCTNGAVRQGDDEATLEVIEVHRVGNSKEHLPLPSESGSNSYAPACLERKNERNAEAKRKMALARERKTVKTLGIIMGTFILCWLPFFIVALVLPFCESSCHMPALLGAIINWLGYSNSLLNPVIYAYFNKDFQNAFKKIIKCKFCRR
In words: Binding affinity towards 5-hydroxytryptamine 1A receptor using [3H]8-OH-DPAT as radioligand in competitive binding assay. The essentials:
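Rat anterior cortex membranes, pelleted and preincubated 30 min at 37 °C in 50 mM Tris-HCl pH 7.7, 4 mM CaCl2, 10 μM pargyline. Label [3H]8-OH-DPAT, 800 pM final; nonspecific binding with 10 μM spiroxatrine. Ki derived from IC50 by Cheng-Prusoff; mean with SEM range.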

For assay [2], the target named is T2, Adrenergic receptor alpha-2 (Rattus norvegicus, UniProt P22086+P19328+P22909).
T2 sequence (P22086 whole entry): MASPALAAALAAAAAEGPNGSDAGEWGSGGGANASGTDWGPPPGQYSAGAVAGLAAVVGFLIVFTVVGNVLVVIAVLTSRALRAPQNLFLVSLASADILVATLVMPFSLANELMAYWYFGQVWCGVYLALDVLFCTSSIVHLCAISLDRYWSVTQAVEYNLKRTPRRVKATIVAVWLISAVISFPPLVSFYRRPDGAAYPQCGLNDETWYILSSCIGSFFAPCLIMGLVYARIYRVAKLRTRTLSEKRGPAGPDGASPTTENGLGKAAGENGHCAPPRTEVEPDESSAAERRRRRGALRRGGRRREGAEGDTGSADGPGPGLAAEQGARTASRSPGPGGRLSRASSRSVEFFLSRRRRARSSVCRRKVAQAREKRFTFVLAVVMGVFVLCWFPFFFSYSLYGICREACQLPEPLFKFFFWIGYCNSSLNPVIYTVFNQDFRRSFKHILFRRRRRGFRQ
T2 sequence (P19328 whole entry): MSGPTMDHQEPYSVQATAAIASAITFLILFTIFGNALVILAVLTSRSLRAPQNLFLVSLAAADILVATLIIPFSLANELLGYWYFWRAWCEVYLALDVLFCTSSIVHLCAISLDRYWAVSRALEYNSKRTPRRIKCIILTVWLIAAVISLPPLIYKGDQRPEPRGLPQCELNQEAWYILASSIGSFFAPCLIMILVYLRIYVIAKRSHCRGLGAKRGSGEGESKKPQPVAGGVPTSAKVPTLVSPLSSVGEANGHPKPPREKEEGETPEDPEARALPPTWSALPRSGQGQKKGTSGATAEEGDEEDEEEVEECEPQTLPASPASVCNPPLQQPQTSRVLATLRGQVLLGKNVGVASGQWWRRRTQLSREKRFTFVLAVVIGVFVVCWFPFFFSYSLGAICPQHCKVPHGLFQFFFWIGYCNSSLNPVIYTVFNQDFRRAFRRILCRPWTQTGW
T2 sequence (P22909 whole entry): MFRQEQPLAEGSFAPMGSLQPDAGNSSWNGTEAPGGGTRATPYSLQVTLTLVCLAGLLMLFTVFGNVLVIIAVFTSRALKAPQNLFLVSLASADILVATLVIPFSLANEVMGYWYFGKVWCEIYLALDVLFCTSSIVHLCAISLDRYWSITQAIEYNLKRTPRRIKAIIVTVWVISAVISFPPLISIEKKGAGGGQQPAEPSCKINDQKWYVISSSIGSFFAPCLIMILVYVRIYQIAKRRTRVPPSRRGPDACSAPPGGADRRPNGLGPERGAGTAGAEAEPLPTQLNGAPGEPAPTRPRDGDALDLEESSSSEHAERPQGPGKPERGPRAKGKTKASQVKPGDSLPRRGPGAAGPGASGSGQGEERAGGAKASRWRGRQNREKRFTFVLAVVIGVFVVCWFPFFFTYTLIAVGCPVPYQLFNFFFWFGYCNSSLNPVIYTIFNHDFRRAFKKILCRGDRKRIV
In words: Binding affinity towards alpha-2 adrenergic receptor using [3H]rauwolscine as radioligand in competitive binding assay. Type of assay: protein assay. In a few lines:
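Frozen rat cortex membranes in Tris pH 7.4 buffer with NaCl, KCl, MgCl2, CaCl2 and ascorbate. [3H]rauwolscine at 325 pM final; nonspecific binding with 10 μM yohimbine. Incubated 45 min at 37 °C, then filtered. Ki derived from IC50 by Cheng-Prusoff.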

For assay [3], the system named is Rattus norvegicus. In words: Rat rotation experiments were conducted to evaluate rational behavior of the rats by administering at a dose of 1.0 umol/kg subcutaneously. Type of assay: functional. The essentials:
(§1)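 Rats with unilateral 6-hydroxydopamine lesions of the nigrostriatal bundle. Compound given subcutaneously or orally at the stated dose. Net contralateral rotations counted over 2 h after dosing and reported as mean ± SEM; negative values indicate ipsilateral turning.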

The subject of assay [4] is Rattus norvegicus. In words: Rat rotation experiments were conducted to evaluate rational behavior of the rats by administering at a dose of 2.0 umol/kg subcutaneously. Type of assay: functional. In a few lines: as §1
The subject of assay [5] is Rattus norvegicus. In words: Rat rotation experiments were conducted to evaluate rational behavior of the rats by administering at a dose of 0.2 umol/kg subcutaneously. Type of assay: functional. In a few lines:
as §1

Assay [6] in a line: Intrinsic activity relative to dopamine at D-2 receptor. The format is functional.
The target in assay [7] is T3, D(2) dopamine receptor (Rattus norvegicus, UniProt P61169). In words: Concentration required to inhibit 50% dopamine receptor D2 in a cell free homogenate of intermediate lobe of pituitary gland. The format is functional.
T3 sequence (P61169 whole entry): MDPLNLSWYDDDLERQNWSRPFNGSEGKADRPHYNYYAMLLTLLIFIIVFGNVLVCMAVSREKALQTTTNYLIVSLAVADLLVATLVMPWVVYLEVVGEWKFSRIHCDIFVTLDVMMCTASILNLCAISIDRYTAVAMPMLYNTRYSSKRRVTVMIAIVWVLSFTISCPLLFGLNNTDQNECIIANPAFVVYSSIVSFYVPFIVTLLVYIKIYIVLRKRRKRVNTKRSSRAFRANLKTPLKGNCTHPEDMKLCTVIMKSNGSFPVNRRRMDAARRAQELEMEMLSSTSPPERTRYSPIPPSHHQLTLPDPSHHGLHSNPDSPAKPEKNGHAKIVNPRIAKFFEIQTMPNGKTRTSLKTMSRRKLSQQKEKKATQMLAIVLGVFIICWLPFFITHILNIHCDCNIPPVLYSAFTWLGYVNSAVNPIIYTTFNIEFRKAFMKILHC
Assay [8] has as its target T3, D(2) dopamine receptor. In words: Binding affinity using [3H]-spiperone radioligand competitive binding assay against dopamine receptor D2. The essentials:
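Rat striatal membranes in Tris pH 7.4 buffer with salts and ascorbate. [3H]spiperone at 300 pM final; nonspecific binding with 10 μM YM-09151-2. Incubated 20 min at 37 °C, then filtered. Ki derived from IC50 by Cheng-Prusoff.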

The test system of assay [9] is Rattus norvegicus. In words: Rat rotation experiments were conducted to evaluate rational behavior of the rats by administering at a dose of 0.41 umol/Kg subcutaneously. Type of assay: functional. In a few lines:
as §1

Assay [10] has as its system Rattus norvegicus. In words: (§2) Rat rotation experiments were conducted to evaluate rational behavior of the rats by administering at a dose of […] subcutaneously. Type of assay: functional.
Assay [11] deals with T4, D(1A) dopamine receptor (Rattus norvegicus, UniProt P18901). In words: Binding affinity using [125 I] SCH 23982 radioligand competitive binding assay on dopamine receptor D1.
T4 sequence (P18901 whole entry): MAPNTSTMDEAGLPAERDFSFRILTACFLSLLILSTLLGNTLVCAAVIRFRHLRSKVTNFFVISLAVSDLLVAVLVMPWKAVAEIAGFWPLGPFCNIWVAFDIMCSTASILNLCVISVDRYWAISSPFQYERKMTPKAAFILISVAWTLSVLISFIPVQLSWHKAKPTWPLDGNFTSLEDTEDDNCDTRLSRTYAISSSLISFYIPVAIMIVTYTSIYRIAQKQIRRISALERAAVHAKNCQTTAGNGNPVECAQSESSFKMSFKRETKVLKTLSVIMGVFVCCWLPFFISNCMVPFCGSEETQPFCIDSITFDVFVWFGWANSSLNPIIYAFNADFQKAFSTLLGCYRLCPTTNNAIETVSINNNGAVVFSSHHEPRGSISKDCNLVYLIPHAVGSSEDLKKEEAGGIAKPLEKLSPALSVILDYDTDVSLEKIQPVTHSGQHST
Assay [12] has as its target T4, D(1A) dopamine receptor. In words: Inhibition of Dopamine receptor D1 activity by functional cyclase assay using cell free homogenate of rat striatum. Type of assay: tissue-based. In a few lines:
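Adenylate cyclase stimulation in cell-free homogenate of rat striatum. EC50 is the concentration giving half-maximal stimulation of cAMP production.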

In assay [13] the test system is Rattus norvegicus. In words: (§3) Rat rotation experiments were conducted to evaluate rational behavior of the rats by administering at a dose of […] oral. The format is functional.
Assay [14] concerns Rattus norvegicus. Described as §2. Type of assay: functional. The source holds these as a separate data set.
In assay [15] the test system is Rattus norvegicus. Described as §3. The format is functional. The source holds these as a separate data set.

Molecules are shown by their SMILES. Where only a bound is given, the exact number is not on record here.

`NC[C@@H]1O[C@H](c2ccccc2)Cc2c1ccc(O)c2O`: the Ki came out at 2550 nM in assay [1] and 40 nM in [2]. Further, the figures for the Activity in the assay with Rattus norvegicus [3], in the assay on Rattus norvegicus [4] and with Rattus norvegicus [5] were 1113, 1525 and 348, respectively. Besides, the Intrinsic activity in assay [6] was 98%.
Consider `NC[C@@H]1OC(c2ccccc2)Cc2c1ccc(O)c2O` (stereo partly specified), for which the results for the Ki (in assay [1]; in [2]; at D(2) dopamine receptor [8]) were 18100 nM, 122 nM and 776 nM, respectively. Besides, the EC50 at D(2) dopamine receptor [7] stood at 3910 nM. The values for the Activity in the assay on Rattus norvegicus [9], in the assay on Rattus norvegicus [3] and in the assay on Rattus norvegicus [10] were 192, 53 and 895, respectively. The Intrinsic activity in [6] stood at 101%.
Take `NC[C@H]1O[C@@H](c2ccccc2)Cc2c1ccc(O)c2O`: the Ki was more than 20000 nM in [1], 2500 nM in [2] and 4610 nM on D(2) dopamine receptor [8]. In addition, the midpoint of the response at D(2) dopamine receptor [7], the EC50, lay at 2850 nM. The same compound had an Activity in the assay with Rattus norvegicus [4] of -22. Further, the Intrinsic activity in assay [6] turned out to be 96%.
Take `CC(C)(C)C1Cc2c(ccc(O)c2O)[C@H](CN)O1` (stereo partly specified): the inhibition constant (Ki) was 450 nM in [2], 31.8 nM on D(1A) dopamine receptor [11] and 8190 nM at D(2) dopamine receptor [8]. Also, the values for the half-maximal effective concentration (EC50) on D(2) dopamine receptor [7] and at D(1A) dopamine receptor [12] were more than 10000 nM and 52.3 nM, respectively. For the same compound, the Activity with Rattus norvegicus [13] turned out to be 932; in the assay on Rattus norvegicus [14] it was 661; in the assay on Rattus norvegicus [10], 354; in the assay with Rattus norvegicus [15] it was 689.
For the compound `NC[C@@H]1OC(C2CCCCC2)Cc2c1ccc(O)c2O` (stereo partly specified), the Ki in [1] is more than 20000 nM; in [2] it was 271 nM; at D(1A) dopamine receptor [11], 5.4 nM; on D(2) dopamine receptor [8] it was 1120 nM. The 50% effective concentration (EC50) stood at 7030 nM on D(2) dopamine receptor [7] and 1.7 nM on D(1A) dopamine receptor [12]. The Intrinsic activity in [6] was determined as 85%.
As for `C=CCNC[C@@H]1OC(C2CCCCC2)Cc2c1ccc(O)c2O` (stereo partly specified), the Ki in assay [1] is more than 20000 nM; in [2], 2200 nM; on D(1A) dopamine receptor [11], 1540 nM. This compound yielded a concentration giving a half-maximal response (EC50) on D(1A) dopamine receptor [12] of 30.3 nM. In addition, the Activity with Rattus norvegicus [10] was found to be 667.
